Experimental data gathered from unrelated publications.
Compare with care: the assays were run in different laboratories.
CHRM1: Muscarinic acetylcholine receptor M1 (CHRM1, Homo sapiens, UniProt P11229)
CYP3A4: Cytochrome P450 3A4 (CYP3A4, Homo sapiens, UniProt P08684)

Structure (SMILES)	target	assay	test system	setting	quantity	value
C[N+]1(C)CCC(OC(=O)C(c2ccccc2)c2ccccc2)CC1	CHRM1	ligand displacement, radioligand			IC50	0.00467 µM
Cc1cc(C)nc(Nc2ncc(C(=O)NCCc3c(C)[nH]c4ccccc34)cn2)c1	Cytochrome P450 1A2 (CYP1A2, Homo sapiens, UniProt P05177)	enzyme activity, inhibitor	human, liver microsomes		IC50	16 µM
CC(C)C[C@H](NC(=O)[C@H](Cc1ccccc1)NC(=O)c1cnccn1)B(O)O	Chymase (CMA1, Homo sapiens, UniProt P23946)	enzyme activity, inhibitor			IC50	4.7 µM
Cc1cc(N2CCNCC2)nc2ccccc12	CHRM1	ligand displacement, radioligand		cell membranes	Ki	> 31600 nM
COc1ccc(CCNC[C@H](O)c2ccc(O)cc2)cc1OC	Beta-3 adrenergic receptor (ADRB3, Homo sapiens, UniProt P13945)	cell-free assay			Ki	2100 nM
CC[C@H](C)[C@H](NC(=O)[C@H](CCCNC(=N)N)NC(=O)[C@H](CCCCN)NC(=O)[C@@H]1CCCN1C(=O)[C@@H](N)Cc1c[nH]c2ccccc12)C(=O)N[C@@H](C)C(=O)O	N-terminal Xaa-Pro-Lys N-methyltransferase 1 (Homo sapiens, UniProt Q9BV86)	binding, ITC		pH 7.5	Kd	47 µM
N[C@@H](C[C@]1(C(=O)O)C[C@H]2OC[C@@H](O)[C@@H](O)[C@H]2O1)C(=O)O	Glutamate receptor ionotropic, kainate 3 (Rattus norvegicus, UniProt P42264, F446Y)	ligand displacement, radioligand			Ki	547 nM
COc1cc([C@@H]2c3cc4c(cc3[C@@H](O[C@@H]3O[C@@H]5CO[C@@H](C)O[C@H]5[C@H](O)[C@H]3O)[C@H]3COC(=O)[C@H]23)OCO4)cc(OC)c1O	Organic cation/carnitine transporter 2 (SLC22A5, Homo sapiens, UniProt O76082)	transporter uptake, inhibitor, radiometric			IC50	55 µM
CCc1nnc(NS(=O)(=O)c2ccc(NC(=S)NC(=O)/C=C/c3ccc(F)cc3)cc2)s1	Prostaglandin E2 receptor EP2 subtype (PTGER2, Homo sapiens, UniProt P43116)	cAMP, antagonist, TR-FRET			Kb	8.8 nM
COC(=O)C1=CCCN(C)C1	Acetyl-CoA acetyltransferase, mitochondrial (Homo sapiens, UniProt P24752)	enzyme activity, inhibitor			IC50	~11.1 µM
N#Cc1c(N)nc(SCC(N)=O)c(C#N)c1-c1ccc(OCC2CC2)cc1	Adenosine receptor A2b (ADORA2B, Homo sapiens, UniProt P29275)	ligand displacement in cells, radioligand			IC50	0.785 µM
COc1cc(C(=O)N2CC[C@@H](O)[C@@H](N)C2)cc2nc(-c3cc4ccccc4n3CC3CC3)n(C)c12	CHRM1	calcium signal, antagonist, fluorescence			IC50	12.6 µM
CC(C)C[C@H]1C(=O)N2CCC[C@H]2[C@]2(O)O[C@](NC(=O)[C@@H]3C=C4c5cccc6[nH]cc(c56)C[C@H]4N(C)C3)(C(C)C)C(=O)N12	Solute carrier organic anion transporter family member 1B1 (SLCO1B1, Homo sapiens, UniProt Q9Y6L6)	transporter uptake, inhibitor, fluorescence	CHO	30 min, pH 7.4	IC50	0.8 µM
N#C[C@H](C[C@@H]1CCCNC1=O)NC(=O)[C@H](CC1CC1)NC(=O)c1cc2cccc(Cl)c2[nH]1	CYP3A4	enzyme activity, inhibitor	human, liver microsomes	midazolam probe	IC50	69.4 µM
CCc1cc(/C(C)=N/OCc2ccc(C3CCCCC3)c(C(F)(F)F)c2)ccc1CN1CC(C(=O)O)C1	CYP3A4	enzyme activity, inhibitor	human, liver microsomes	20 min, midazolam probe	IC50	> 1.1 µM
N[C@@H](CCP(=O)(O)O)C(=O)O	Metabotropic glutamate receptor 8 (Grm8, Rattus norvegicus, UniProt P70579)	calcium signal, agonist			EC50	58.9 nM
CC(=O)N[C@H](C(=O)N[C@@H](CC(=O)O)C(=O)N[C@@H](CC(=O)O)C(=O)N[C@@H](Cc1ccccc1)C(=O)N[C@@H](CC(=O)O)C(=O)N[C@@H](CCCNC(=N)N)C(=O)N[C@H](C(=O)N[C@@H](Cc1c[nH]c2ccccc12)C(=O)N[C@@H](CCC(N)=O)C(=O)NCC(=O)N[C@@H](CC(C)C)C(=O)N[C@H](C(=O)NCC(=O)N[C@@H](CC(C)C)C(N)=O)C(C)C)C(C)C)C(C)C	E3 ubiquitin-protein ligase Mdm2 (MDM2, Homo sapiens, UniProt Q00987)	ligand displacement, FP			Kd	41 µM
